Data taken from ChEMBL document CHEMBL4819034, “Tricyclic-Carbocyclic RORγt Inverse Agonists-Discovery of BMS-986313” (J Med Chem, 2021).

What was measured:
[1] = Volume of distribution at steady state in dog at 1 mg/kg, iv; type: ADME, organism-based, Canis lupus familiaris; conditions: in vivo, read-out: Vdss
How it was run: (§1)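 Single intravenous dose: mouse and rat 2 mg/kg, dog and cynomolgus 1 mg/kg. Steady-state volume of distribution was derived from the IV arm. Values are means from three or more animals.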

Cytochrome P450 3A4 = Cytochrome P450 3A4 (Homo sapiens, UniProt P08684); assay: Inhibition of CYP3A4 (unknown origin); type: ADME
[2] = Cmax in dog at 2 mg/kg, po; type: ADME, organism-based, Canis lupus familiaris; parameters: route oral, dose 2 mg/kg; conditions: in vivo
How it was run: (§2)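 Single-dose PK, IV and PO. Doses: mouse and rat 2 mg/kg IV / 4 mg/kg PO; dog and cyno 1 mg/kg IV, with 1 or 2 mg/kg PO.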

Mus musculus [3] = assay: Protection against imiquimod-induced C57BL/6 mouse model of psoriasis assessed as reduction in IL-17F mRNA levels at 10 mg/kg, po BID for 7 days by RT-PCR analysis relative to control; type: functional; parameters: scale not given: the % may be the effect or the level left; conditions: time 7 day
[4] = biological target: T1, Oxysterols receptor LXR-alpha (Homo sapiens, UniProt Q13133); assay: Inverse agonist activity at LXRalpha (unknown origin)
T1 sequence (Q13133 whole entry): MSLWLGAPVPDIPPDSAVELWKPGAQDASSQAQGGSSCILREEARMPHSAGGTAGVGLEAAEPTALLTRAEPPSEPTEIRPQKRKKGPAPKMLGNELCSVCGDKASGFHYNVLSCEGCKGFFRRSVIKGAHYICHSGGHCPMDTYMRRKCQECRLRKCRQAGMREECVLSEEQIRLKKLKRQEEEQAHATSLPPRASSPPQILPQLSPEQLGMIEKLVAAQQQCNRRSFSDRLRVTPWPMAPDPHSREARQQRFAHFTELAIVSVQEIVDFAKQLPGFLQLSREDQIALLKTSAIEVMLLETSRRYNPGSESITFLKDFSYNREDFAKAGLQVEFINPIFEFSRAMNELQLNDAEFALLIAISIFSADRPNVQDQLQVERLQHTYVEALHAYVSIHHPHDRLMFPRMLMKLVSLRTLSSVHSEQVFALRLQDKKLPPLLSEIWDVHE

Mus musculus [5] = assay: Protection against imiquimod-induced C57BL/6 mouse model of psoriasis assessed as reduction in IL-17F mRNA levels at 20 mg/kg, po BID for 7 days by RT-PCR analysis relative to control; type: functional; parameters: scale not given: the % may be the effect or the level left; conditions: time 7 day
Mus musculus [6] = assay: Protection against imiquimod-induced C57BL/6 mouse model of psoriasis assessed as reduction in IL-17F mRNA levels at 5 mg/kg, po BID for 7 days by RT-PCR analysis relative to control; type: functional; parameters: scale not given: the % may be the effect or the level left; conditions: time 7 day
[7] = Volume of distribution at steady state in cynomolgus monkey at 1 mg/kg, iv; type: ADME, organism-based, Macaca fascicularis; conditions: in vivo, read-out: Vdss; how it was run: as §1
[8] = Volume of distribution at steady state in mouse at 2 mg/kg, iv; type: ADME, organism-based; conditions: in vivo, read-out: Vdss; how it was run: as §1
Mus musculus [9] = assay: Protection against imiquimod-induced C57BL/6 mouse model of psoriasis assessed as reduction in IL-17A mRNA levels at 5 mg/kg, po BID for 7 days by RT-PCR analysis relative to control; type: functional; parameters: scale not given: the % may be the effect or the level left; conditions: time 7 day
Cytochrome P450 2D6 = Cytochrome P450 2D6 (Homo sapiens, UniProt P10635); assay: Inhibition of CYP2D6 (unknown origin); type: ADME
Mus musculus [10] = assay: Protection against recombinant human IL23-induced acanthosis C57BL/6 mouse model assessed as inhibition of ear thickening at 3 mg/kg, po BID for 10 days and measured every other day relative to control; type: functional; conditions: C57BL/6, po, 240 h, time 10 day
How it was run: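 IL-23 ear-injection acanthosis model in C57BL/6 mice with BID oral dosing. Ear thickness % change was recorded every other day, before each next injection, from a day 0 baseline. Inhibition of ear thickening was calculated against the placebo arm from the area under the curve over the study duration.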

[11] = biological target: T2, Nuclear receptor subfamily 1 group I member 2 (Homo sapiens, UniProt O75469); assay: Inverse agonist activity at PXR (unknown origin)
T2 sequence (O75469 whole entry): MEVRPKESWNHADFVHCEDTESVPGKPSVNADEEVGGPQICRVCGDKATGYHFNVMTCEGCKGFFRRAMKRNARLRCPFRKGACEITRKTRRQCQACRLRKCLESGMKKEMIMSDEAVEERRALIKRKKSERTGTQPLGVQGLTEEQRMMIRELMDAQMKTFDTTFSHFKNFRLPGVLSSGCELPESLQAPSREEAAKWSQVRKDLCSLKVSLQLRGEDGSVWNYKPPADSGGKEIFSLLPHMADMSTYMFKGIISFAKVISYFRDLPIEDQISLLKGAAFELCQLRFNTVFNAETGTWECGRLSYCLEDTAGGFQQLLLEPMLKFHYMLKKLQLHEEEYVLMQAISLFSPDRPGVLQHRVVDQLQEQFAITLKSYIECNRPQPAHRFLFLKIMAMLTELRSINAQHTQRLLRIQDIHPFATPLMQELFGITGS

Mus musculus [12] = assay: Protection against imiquimod-induced C57BL/6 mouse model of psoriasis assessed as inhibition of skin thickening at 20 mg/kg, po BID for 7 days and measured every day for 8 days relative to control; type: functional; conditions: C57BL/6, po, 168 h, time 7 day
[13] = Half life in mouse liver microsomes; type: ADME, Microsome
How it was run: (§3)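 Liver microsome half-life (min) measured in human, mouse, rat, dog and cyno liver microsomes.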

Mus musculus [14] = assay: Protection against recombinant human IL23-induced acanthosis C57BL/6 mouse model assessed as change in ear thickness score at 15 mg/kg, po BID for 10 days and measured every other day relative to control; type: functional; conditions: time 10 day
How it was run: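 IL-23 was injected into the ear of C57BL/6 mice to induce dermal inflammation and epidermal hyperplasia. Ear thickness was measured at baseline on day 0, then as % change every other day before each next ear injection. Oral dosing was BID.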

[15] = Half life in cynomolgus monkey liver microsomes; type: ADME, Macaca fascicularis, Microsome; how it was run: as §3
[16] = Oral bioavailability in rat at 4 mg/kg; type: ADME, organism-based; conditions: in vivo; how it was run: as §2
[17] = Protein binding in mouse assessed as unbound fraction; type: ADME
[18] = Cmax in rat at 4 mg/kg, po; type: ADME, organism-based; parameters: route oral, dose 4 mg/kg; conditions: in vivo; how it was run: as §2
[19] = Metabolic stability in rat liver microsomes assessed as parent compound remaining; type: ADME, Microsome
How it was run: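 Test compound at 0.5 μM initial concentration incubated with human, mouse or rat liver microsomes (protein 1 mg/mL). Metabolic stability reported as percent of parent compound remaining after incubation.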

Mus musculus [20] = assay: Protection against recombinant human IL23-induced acanthosis C57BL/6 mouse model assessed as reduction in IL-17F mRNA levels at 15 mg/kg, po BID BID for 10 days by qRT-PCR analysis relative to control; type: functional; parameters: scale not given: the % may be the effect or the level left; conditions: time 10 day
How it was run: (§4)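 In the IL-23 ear-injection model in C57BL/6 mice with BID oral dosing, ear tissue was collected from all animals at study end on day 10. IL-17A and IL-17F mRNA expression was quantified by qPCR and compared with the placebo arm.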

[21] = Oral bioavailability in dog at 2 mg/kg; type: ADME, organism-based, Canis lupus familiaris; conditions: in vivo; how it was run: as §2
Mus musculus [22] = assay: Protection against recombinant human IL23-induced acanthosis C57BL/6 mouse model assessed as reduction in IL-17F mRNA levels at 3 mg/kg, po BID BID for 10 days by qRT-PCR analysis relative to control; type: functional; parameters: scale not given: the % may be the effect or the level left; conditions: time 10 day; how it was run: as §4
[23] = AUC (0 to 24 hrs) in dog at 2 mg/kg, po; type: ADME, organism-based, Canis lupus familiaris; parameters: time < 24 hr, route oral, dose 2 mg/kg; conditions: in vivo

Cytochrome P450 3A4, sequence (P08684 whole entry): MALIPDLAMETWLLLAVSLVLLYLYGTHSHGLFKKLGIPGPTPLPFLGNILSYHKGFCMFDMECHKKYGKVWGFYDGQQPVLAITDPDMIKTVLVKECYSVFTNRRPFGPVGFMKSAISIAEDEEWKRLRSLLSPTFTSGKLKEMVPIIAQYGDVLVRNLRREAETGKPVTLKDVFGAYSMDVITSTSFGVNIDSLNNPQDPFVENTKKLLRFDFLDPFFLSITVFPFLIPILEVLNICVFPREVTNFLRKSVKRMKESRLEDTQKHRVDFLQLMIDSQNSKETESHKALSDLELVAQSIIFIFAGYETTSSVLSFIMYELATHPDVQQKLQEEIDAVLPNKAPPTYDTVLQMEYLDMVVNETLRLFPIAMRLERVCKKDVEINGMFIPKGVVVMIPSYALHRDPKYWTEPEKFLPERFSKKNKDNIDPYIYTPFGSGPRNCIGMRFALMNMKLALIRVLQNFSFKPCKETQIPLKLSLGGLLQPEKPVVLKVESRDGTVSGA
Cytochrome P450 2D6, sequence (P10635 whole entry): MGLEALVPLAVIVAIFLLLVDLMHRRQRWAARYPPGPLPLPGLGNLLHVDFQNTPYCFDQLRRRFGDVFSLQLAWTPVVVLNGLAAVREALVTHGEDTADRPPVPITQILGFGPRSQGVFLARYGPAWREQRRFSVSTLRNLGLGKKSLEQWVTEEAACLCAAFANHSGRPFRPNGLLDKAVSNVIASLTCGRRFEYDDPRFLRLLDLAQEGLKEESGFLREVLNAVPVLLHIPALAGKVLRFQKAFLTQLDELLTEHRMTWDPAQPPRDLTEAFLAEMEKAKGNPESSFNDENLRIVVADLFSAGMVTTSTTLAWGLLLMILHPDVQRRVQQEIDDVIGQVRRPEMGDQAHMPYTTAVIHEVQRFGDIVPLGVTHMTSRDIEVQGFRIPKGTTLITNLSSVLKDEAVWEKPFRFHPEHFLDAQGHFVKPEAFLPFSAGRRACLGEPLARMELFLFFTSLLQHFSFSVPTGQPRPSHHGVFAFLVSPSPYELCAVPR

For `CC(C)(O)C(=O)N[C@@H]1CC[C@@]2(S(=O)(=O)c3ccc(F)cc3)c3ccc(C(F)(C(F)(F)F)C(F)(F)F)cc3CC[C@@H]12`, the Vd [1] was 3.2 L/kg, the IC50 (Cytochrome P450 3A4) was 11 µM and the Cmax [2] was 1.3 µM. It also gave an Activity (Mus musculus [3]) of 89.7%, an EC50 [4] greater than 5 µM and an Activity (Mus musculus [5]) of 97.9%. For the same compound, the Activity (Mus musculus [6]) was 79.2%, the Vd [7] was 2.7 L/kg and the Vd [8] was 3 L/kg. For the same compound, the Activity (Mus musculus [9]) was 75.9%, the IC50 (Cytochrome P450 2D6) was 20 µM and the inhibition in vivo at 3 mg/kg (Mus musculus [10]) was 42.3%. The EC50 [11] was greater than 5 µM, the inhibition in vivo at 20 mg/kg (Mus musculus [12]) was 57.7% and the half-life [13] was 2 h. The Activity (Mus musculus [14]) was 66.8%, the half-life [15] was 2 h and the bioavailability [16] was 65%. For the same compound, the fraction unbound [17] was 0.006, the Cmax [18] was 1 µM and the Stabilty [19] was 100%. It also gave an Activity (Mus musculus [20]) of 79.6%, a bioavailability [21] of 83% and an Activity (Mus musculus [22]) of 13.7%. The AUC(0-t) at 24 h [23] was 59.8 µM·h.
